# According to paper PMC5652008 (EBioMedicine, 2017):
# Square brackets hold non-standard residues; d marks the D form. Peptide text beside a SMILES is read from it. * marks the point of attachment. Sta = CC(C)C[C@H](N)[C@@H](O)CC(=O)O; Palmitoyl = CCCCCCCCCCCCCCCC(=O)*
# How the values were obtained:
# [1] = target: T1, BACE1 (Homo sapiens, UniProt P56817); assay: SPR binding assay on immobilized BACE1
# In short: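 SPR at 18 °C in the immobilization buffer. Peptide titrations used 2-fold dilution steps, run either as single-cycle kinetics (5 concentrations) or multi-cycle kinetics (10 concentrations). Two protein surfaces and an activated/deactivated CM5 reference surface were measured in parallel on one sensor.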
# [2] = target: T2, BACE2 (Homo sapiens, UniProt Q9Y5Z0); assay: SPR binding assay on immobilized BACE2; details: BACE2 surface, 18 °C, pH 4.5
# T2 sequence (Q9Y5Z0 20-465): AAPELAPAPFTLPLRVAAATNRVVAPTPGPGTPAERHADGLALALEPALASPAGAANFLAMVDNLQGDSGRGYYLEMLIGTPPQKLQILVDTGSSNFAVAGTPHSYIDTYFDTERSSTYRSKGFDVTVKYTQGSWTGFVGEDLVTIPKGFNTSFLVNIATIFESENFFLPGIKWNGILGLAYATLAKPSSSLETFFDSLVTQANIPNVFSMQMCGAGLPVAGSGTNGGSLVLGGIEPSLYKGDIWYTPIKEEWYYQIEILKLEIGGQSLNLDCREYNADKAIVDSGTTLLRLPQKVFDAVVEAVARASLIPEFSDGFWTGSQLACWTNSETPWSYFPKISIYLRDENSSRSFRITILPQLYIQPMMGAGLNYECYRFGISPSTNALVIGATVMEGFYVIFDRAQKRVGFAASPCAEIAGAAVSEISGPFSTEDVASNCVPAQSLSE
# In short: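 Binding was run at 18 °C in the same buffer, either single-cycle (5 concentrations) or multi-cycle (10 concentrations), twofold dilutions, against an activated/deactivated reference surface.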
# [3] = target: T1, BACE1; assay: Cell-based Aβ lowering IC50 assay
# In short: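 Test compounds, free or Brain Shuttle-coupled, added in serial dilutions to HEK293 cells stably expressing wild-type human APP695, grown in Iscove's medium with 10% FBS to ~80% confluency. Construct dilution buffers served as control. Overnight at 37 °C, 5% CO2. Supernatant Aβ40 read by AlphaLISA: acceptor beads 1 h, then streptavidin donor beads 30 min, both at RT; emission at 615 nm. Compared with vehicle-treated cells; mean ± SEM.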
# [4] = tested on: Aβ production in human stem-cell derived neurons; assay: Human neural stem cell-based Aβ40 inhibition assay; details: 48 h incubation
# In short: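 Neurons differentiated from SB-AD3 human iPSCs (healthy adult donor fibroblasts) via embryoid bodies and dual SMAD inhibition. Doses 0.128–10,000 nM (three independent differentiations) or 0.001024–80 nM (one differentiation), two technical replicates per dose. Vehicle was histidine/NaCl/1.3 mM hydroxypropyl-β-cyclodextrin for peptides and DMSO for small molecules. Aβ40 read by AlphaLISA at 615 nm, compared with vehicle-treated cells; means ± SEM.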
# [5] = tested on: plasma Aβ; assay: Plasma Aβ40 after single i.v. dose in mice; type: in vivo, C57BL/6 J mice; details: 5 h post dose
# In short: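 Nine-week-old female mice received one i.v. injection of test compound at 0.003–3 mg/kg, with the buffer alone as vehicle control; three animals per group. Under anaesthesia, blood was collected into EDTA tubes, spun 8 min at 1600 × g, and plasma diluted 1:10 in 0.2% diethanolamine before solid-phase extraction.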
# [6] = target: T3, N-terminal T7-tagged BACE2 (amino acids 20-465) (UniProt Q9Y5Z0 20-465); assay: SPR
# T3 sequence: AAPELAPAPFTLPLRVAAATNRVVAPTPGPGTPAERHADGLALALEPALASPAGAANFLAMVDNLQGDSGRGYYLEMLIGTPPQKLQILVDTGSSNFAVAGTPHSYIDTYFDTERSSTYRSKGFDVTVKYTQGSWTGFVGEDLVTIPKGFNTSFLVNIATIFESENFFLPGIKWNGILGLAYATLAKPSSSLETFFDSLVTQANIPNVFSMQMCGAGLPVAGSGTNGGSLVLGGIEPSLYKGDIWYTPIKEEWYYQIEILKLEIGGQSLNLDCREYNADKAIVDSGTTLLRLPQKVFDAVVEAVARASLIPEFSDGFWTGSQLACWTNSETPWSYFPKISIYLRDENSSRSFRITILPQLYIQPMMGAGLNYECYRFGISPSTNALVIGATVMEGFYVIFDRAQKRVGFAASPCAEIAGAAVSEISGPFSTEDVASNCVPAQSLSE
# [7] = target: Beta-secretase 1 (BACE1), C-terminal His-tagged full length; assay: SPR
# [8] = target: BACE1 ectodomain mutant protein (A14-T454, K307A) (UniProt P56817 14-454, K307A); assay: crystal structure
# BACE1 ectodomain mutant protein (A14-T454, K307A), sequence (P56817 14-454 K307A): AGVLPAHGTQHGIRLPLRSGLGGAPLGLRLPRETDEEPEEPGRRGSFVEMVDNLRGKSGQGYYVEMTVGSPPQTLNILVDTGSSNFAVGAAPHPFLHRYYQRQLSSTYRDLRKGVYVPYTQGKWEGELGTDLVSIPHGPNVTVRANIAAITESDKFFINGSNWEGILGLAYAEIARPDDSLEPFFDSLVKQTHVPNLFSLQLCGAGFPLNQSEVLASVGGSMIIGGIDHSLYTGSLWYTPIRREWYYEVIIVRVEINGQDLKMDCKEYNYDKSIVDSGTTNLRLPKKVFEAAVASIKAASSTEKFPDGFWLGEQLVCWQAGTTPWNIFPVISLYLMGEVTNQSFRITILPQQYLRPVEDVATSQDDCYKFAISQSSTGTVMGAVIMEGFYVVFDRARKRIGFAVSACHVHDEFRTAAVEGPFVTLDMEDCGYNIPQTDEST
# T1 sequence (P56817 46-501): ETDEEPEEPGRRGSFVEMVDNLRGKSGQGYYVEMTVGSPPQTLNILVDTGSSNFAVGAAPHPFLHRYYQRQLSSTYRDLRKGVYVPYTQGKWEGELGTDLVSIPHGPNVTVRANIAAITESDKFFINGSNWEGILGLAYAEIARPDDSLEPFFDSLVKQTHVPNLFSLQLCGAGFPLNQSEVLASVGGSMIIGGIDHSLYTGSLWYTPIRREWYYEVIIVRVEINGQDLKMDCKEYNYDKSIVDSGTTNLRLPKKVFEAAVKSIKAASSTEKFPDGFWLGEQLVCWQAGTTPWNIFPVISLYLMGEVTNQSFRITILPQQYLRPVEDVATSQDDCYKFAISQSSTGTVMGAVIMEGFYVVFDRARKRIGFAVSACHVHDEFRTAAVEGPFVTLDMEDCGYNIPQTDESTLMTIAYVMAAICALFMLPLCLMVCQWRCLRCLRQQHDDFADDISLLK
molecule,measurement,setting,value
"CC(C)C[C@H](NC(=O)[C@H](CC(N)=O)NC(=O)[C@@H](NC(=O)[C@@H](N)CCC(=O)O)C(C)C)[C@@H](O)CC(=O)N[C@H](C(=O)N[C@@H](C)C(=O)N[C@@H](CCC(=O)O)C(=O)N1CCC[C@@H]1C(N)=O)C(C)C [Pep#1, Glu-Val-Asn-Sta-Val-Ala-Glu-DPro-NH2] (H-EVN[Sta]VAE[dP]-NH2; N-terminus assumed)",kon,"[1]; BACE1 surface, 18 °C, pH 4.5",2.5–4.0·10^3 1/Ms
same,Selectivity for BACE1,[1]; ratio KD(BACE2)/KD(BACE1),> 280
same,kon,[2],2.7–3.1·10^3 1/Ms
same,IC50,[3],> 40 µM
"CCCCCCCCCCCCCCCC(=O)NCCCC[C@H](NC(=O)[C@H]1CCCN1C(=O)[C@H](CCC(=O)O)NC(=O)[C@H](C)NC(=O)[C@@H](NC(=O)C[C@H](O)[C@H](CC(C)C)NC(=O)[C@H](CC(N)=O)NC(=O)[C@@H](NC(=O)[C@H](CCC(=O)O)NC(=O)CNC(=O)[C@@H](CCCCN)NC(=O)CNC(=O)[C@H](CC(C)C)NC(=O)[C@@H]1CCCN1C(=O)[C@@H](NC(=O)[C@H](Cc1ccccc1)NC(=O)[C@H](CCCCN)NC(=O)[C@@H]1CCCN1C(=O)[C@H](Cc1ccc(O)cc1)NC(=O)CNC(=O)CNC(=O)CN)[C@@H](C)CC)C(C)C)C(C)C)C(N)=O [Pep#15, Gly-Gly-Gly-Tyr-Pro-Lys-Phe-Ile-Pro-Leu-Gly-DLys-Gly-Glu-Val-Asn-Sta-Val-Ala-Glu-DPro-Lys(Palmitoyl)-NH2] (H-GGGYPKFIPLG[dK]GEVN[Sta]VAE[dP]K(Palmitoyl)-NH2; N-terminus assumed)",Aβ production inhibition in human stem-cell derived neurons,[4],able to reduce the Aβ production
same,Plasma Aβ40 inhibition,"[5]; 0.003-3 mg/kg i.v., uncoupled peptides",Dose-dependent inhibition
same,Plasma Aβ level reduction,"[5]; 3 mg/kg i.v., uncoupled peptide",50%
same,Aβ40 production inhibition in HEK293 APP cells,[3]; 16 h / overnight incubation,blocked production of Aβ40
Ac-YPYFLPISAK-NH2 [Pep#6],Kd,[6],66 µM
same,Kd,[7],25 µM
Ac-ALYPYFLPISAK-NH2 [Pep#6a],binding result,[8],binds
